pKi: −log10 of the molar value. ≈ marks a conversion by molar mass, not a printed value.
Key:
[1] = target: Adenosine receptor A2a (Rattus norvegicus) (UniProt P30543); assay: Binding affinity against adenosine A2A receptor in rat striatal membrane preparations using [3H]CGS-21680 at 3 uM; assay type: cell membranes; conditions: Striatum
How it was run: (§1)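 Rat striatal membranes, A2A-selective agonist [3H]CGS21680 at 5 nM. Compounds dissolved in DMSO, diluted into aqueous buffer. Value given as percent inhibition of radioligand binding at the single stated concentration.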

Adenosine receptor A1 = target: T1, Adenosine receptor A1 (Rattus norvegicus, UniProt P25099); assay: Tested for its binding affinity at adenosine A1 receptor in rat brain cortical membrane preparations using [3H]CCPA as a radioligand; assay type: cell membranes
T1 sequence (P25099 whole entry): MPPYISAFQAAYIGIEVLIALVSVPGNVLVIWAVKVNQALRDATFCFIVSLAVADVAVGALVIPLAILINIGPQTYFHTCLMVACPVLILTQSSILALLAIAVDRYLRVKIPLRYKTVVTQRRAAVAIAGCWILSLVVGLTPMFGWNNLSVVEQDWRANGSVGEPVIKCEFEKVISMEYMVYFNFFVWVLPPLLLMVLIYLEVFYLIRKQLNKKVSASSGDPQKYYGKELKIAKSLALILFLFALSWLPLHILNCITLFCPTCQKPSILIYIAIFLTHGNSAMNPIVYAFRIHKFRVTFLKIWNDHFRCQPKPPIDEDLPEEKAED
How it was run: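 Rat brain cortical membranes, A1 agonist radioligand [3H]CCPA at 0.5 nM. Compounds dissolved in DMSO, diluted into aqueous buffer, tested at 5-7 concentrations in triplicate, at least three separate experiments.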

Adenosine receptor A2a [2] = target: T2, Adenosine receptor A2a (Rattus norvegicus, UniProt P30543); assay: Binding affinity at adenosine A2A receptor in rat striatal membrane preparations using [3H]CGS-21680 at a 30 uM; assay type: cell membranes, Striatum
T2 sequence (P30543 whole entry): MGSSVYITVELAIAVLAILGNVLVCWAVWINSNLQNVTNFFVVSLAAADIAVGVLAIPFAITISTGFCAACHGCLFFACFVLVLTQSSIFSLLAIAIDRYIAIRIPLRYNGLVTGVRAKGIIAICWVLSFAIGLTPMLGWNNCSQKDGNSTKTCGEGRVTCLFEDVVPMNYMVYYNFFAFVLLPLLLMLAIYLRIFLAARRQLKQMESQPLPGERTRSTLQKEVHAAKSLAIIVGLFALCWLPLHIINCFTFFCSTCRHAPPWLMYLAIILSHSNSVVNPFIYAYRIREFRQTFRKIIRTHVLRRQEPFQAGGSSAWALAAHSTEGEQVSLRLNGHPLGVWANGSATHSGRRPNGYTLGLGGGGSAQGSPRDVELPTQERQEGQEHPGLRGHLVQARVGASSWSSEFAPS

[3] = target: Adenosine receptor A2a (Rattus norvegicus) (UniProt P30543); assay: (§2) Binding affinity against adenosine A2A receptor in rat striatal membrane preparations using [3H]CGS-21680 at 10 uM; assay type: cell membranes; conditions: Striatum; how it was run: as §1
[4] = target: T3, Adenosine receptor A1 (Rattus norvegicus) (UniProt P25099); assay: Ratio between solubility and Ki for A1 adenosine receptor
T3 sequence (whole entry): T1 sequence (P25099 whole entry)

[5] = Solubility determined in […]-hydrochloride buffer at pH 7.4; assay type: physicochemical; conditions: in the assay text read “50 mM” for “50 nM”
How it was run: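 10 mM DMSO solution diluted 1:100 into 50 mM TRIS-HCl pH 7.4 (1% DMSO), shaken overnight at room temperature to equilibrium, centrifuged at 1000g, supernatant filtered through cotton. Dilutions analysed by HPLC with UV detection, concentration from calibration curves.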

[6] = target: Adenosine receptor A2a (Rattus norvegicus) (UniProt P30543); assay: Binding affinity against adenosine A2A receptor in rat striatal membrane preparations using [3H]CGS-21680 at 30 uM; assay type: cell membranes; conditions: Striatum; how it was run: as §1
[7] = target: Adenosine receptor A2a (Rattus norvegicus) (UniProt P30543); assay: Binding affinity against adenosine A2A receptor in rat striatal membrane preparations at 30 uM; assay type: cell membranes; conditions: Striatum; how it was run: as §1
[8] = target: Adenosine receptor A1 (Homo sapiens) (UniProt P30542); assay: Binding affinity against adenosine A1 receptor expressed in CHO cells using [3H]CCPA
Sequence of Adenosine receptor A1 (Homo sapiens) (P30542 whole entry, looked up): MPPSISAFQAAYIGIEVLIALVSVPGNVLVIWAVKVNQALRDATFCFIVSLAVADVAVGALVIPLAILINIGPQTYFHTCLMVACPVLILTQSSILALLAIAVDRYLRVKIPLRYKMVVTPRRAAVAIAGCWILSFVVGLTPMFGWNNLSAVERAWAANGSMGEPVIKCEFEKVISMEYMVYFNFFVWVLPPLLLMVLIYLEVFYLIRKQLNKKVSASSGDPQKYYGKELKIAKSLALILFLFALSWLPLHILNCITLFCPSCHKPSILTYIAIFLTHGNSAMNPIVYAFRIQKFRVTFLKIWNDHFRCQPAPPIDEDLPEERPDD

Adenosine receptor A2a [9] = target: T2, Adenosine receptor A2a; assay: as §2; assay type: cell membranes, Striatum
[10] = target: Adenosine receptor A2a (Rattus norvegicus) (UniProt P30543); assay: Binding affinity against adenosine A2A receptor in rat striatal membrane preparations using [3H]CGS-21680 at 1 uM; assay type: cell membranes; conditions: Striatum; how it was run: as §1
[11] = target: T3, Adenosine receptor A1 (Rattus norvegicus); assay: Binding affinity against adenosine A1 receptor in rat brain cortical membrane preparations using [3H]CCPA; assay type: cell membranes; conditions: concentration not given here
How it was run: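 Rat brain cortical membranes, A1 agonist radioligand [3H]CCPA at 0.5 nM. Compounds dissolved in DMSO, diluted into aqueous buffer, tested at 5-7 concentrations in triplicate, at least three separate experiments. IC50 from nonlinear curve fitting, converted to Ki with Cheng-Prusoff using KD 0.2 nM.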

[12] = target: Adenosine receptor A2a (Rattus norvegicus) (UniProt P30543); assay: Binding affinity against adenosine A2A receptor in rat striatal membrane preparations at 10 uM; assay type: cell membranes; conditions: Striatum; how it was run: as §1
[13] = target: T3, Adenosine receptor A1 (Rattus norvegicus); assay: Binding affinity against adenosine A1 receptor in rat brain cortical membrane preparations using [3H]CCPA at 30 uM; assay type: cell membranes
How it was run: (§3)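 Rat brain cortical membranes with [3H]CCPA (0.5 nM) as A1 radioligand. Compounds from DMSO stock diluted into aqueous buffer. Value given as percent inhibition of specific radioligand binding at the single stated concentration.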

[14] = target: T3, Adenosine receptor A1 (Rattus norvegicus); assay: Binding affinity against adenosine A1 receptor in rat brain cortical membrane preparations using [3H]CCPA at 100 uM; assay type: cell membranes; how it was run: as §3

Sequence of Adenosine receptor A2a (Rattus norvegicus) (P30543 whole entry): as the sequence (P30543 whole entry) above

Row | pKi (Adenosine receptor A1) | inhibition [6] [%] | Structure (SMILES) | also measured
1 | 7.44 | – | C[C@H](c1ccccc1)n1c2ccccc2c2c(N)nc(-c3cccs3)nc21 | inhibition [1]: 32%
2 | 6.25 | – | Cc1c(C)n([C@H](C)c2ccccc2)c2nc(-c3cnccn3)nc(N)c12 | pKi (Adenosine receptor A2a [2]): 5.18
3 | 5.16 | – | Cc1[nH]c2nc(C(C)c3ccccc3)nc(N)c2c1C (stereo unspecified) | inhibition [3]: 10%
4 | 7.72 | – | Cc1c(C)n([C@H](C)c2ccccc2)c2nc(-c3cccs3)nc(N)c12 | pKi (Adenosine receptor A2a [2]): 5.27
5 | 5.45 | 2 | Cc1c(C)n([C@H](C)c2ccccc2)c2nc(-c3ccccc3)nc(NCCN)c12 | Ratio [4]: 7; solubility [5]: 24.2 µM (≈ 9.33 µg/mL)
6 | 5.89 | – | C[C@H](c1ccccc1)n1c2c(c3c(N)nc(-c4cccnc4)nc31)CCCC2 | inhibition [7]: 46%
7 | 7.34 | – | Cc1c(C)n([C@H](C)c2ccccc2)c2nc(-c3ccncc3)nc(N)c12 | pKi (Adenosine receptor A2a [2]): 5.89; pKi [8]: 8.06
8 | – | – | Cc1c(C)n([C@H](C)c2ccccc2)c2nc(-c3ccccc3)nc(N)c12 | pKi (Adenosine receptor A2a [9]): 5.43
9 | 5.05 | 42 | Nc1nc(-c2ccccn2)nc2c1c1c(n2-c2ccccc2)CCCC1 | –
10 | 7.68 | – | C[C@H](c1ccccc1)n1c2ccccc2c2c(N)nc(-c3ccncc3)nc21 | Ratio [4]: 142; solubility [5]: 3 µM (≈ 1.1 µg/mL); pKi (Adenosine receptor A2a [9]): 5.73
11 | 6.27 | – | C[C@@H](c1ccccc1)n1c2ccccc2c2c(N)nc(-c3ccccn3)nc21 | Ratio [4]: 9; inhibition [10]: 6%; solubility [5]: 5 µM (≈ 1.83 µg/mL)
12 | – | – | C[C@@H](c1ccccc1)n1c2c(c3c(N)nc(-c4ccncc4)nc31)CCCC2 | inhibition [7]: 2%; inhibition [11]: 8%
13 | 7.04 | – | C[C@H](c1ccccc1)n1c2ccccc2c2c(N)nc(-c3cccnc3)nc21 | inhibition [3]: 47%
14 | 5.91 | 22 | CCC(CO)Nc1nc(-c2ccccc2)nc2c1c(C)c(C)n2C1CCCC1 (stereo unspecified) | Ratio [4]: 11; solubility [5]: 13.2 µM (≈ 5 µg/mL)
15 | 4.90 | – | C[C@@H](c1ccccc1)n1c2c(c3c(N)nc(-c4ccccn4)nc31)CCCC2 | inhibition [7]: 38%
16 | – | – | Cc1nc2nc(-c3ccccc3)[nH]c(N[C@H](C)c3ccccc3)c-2c1C | inhibition [3]: 23%
17 | 6.31 | – | Cc1c(C)n([C@H](C)c2ccccc2)c2nc(-c3cc[n+]([O-])cc3)nc(N)c12 | pKi (Adenosine receptor A2a [2]): 5.23
18 | 6.22 | – | Nc1nc(-c2ccncc2)nc2c1c1c(n2-c2ccccc2)CCCC1 | inhibition [12]: 28%
19 | 6.62 | 46 | Cc1c(C)n([C@H](C)c2ccccc2)c2nc(-c3ccccc3O)nc(N)c12 | –
20 | – | 38 | Cc1c(C)n([C@H](C)c2ccccc2)c2nc(C(C)c3ccccc3)nc(N)c12 (stereo partly specified) | inhibition [13]: 33%
21 | 5.68 | 43 | Cc1c(C)n([C@H](C)c2ccccc2)c2nc(-c3ccccn3)nc(N)c12 | –
22 | 5.73 | – | C[C@H](c1ccccc1)n1c2c(c3c(N)nc(-c4cc[n+]([O-])cc4)nc31)CCCC2 | inhibition [7]: 50%
23 | – | 44 | Nc1nc(-c2cccnc2)nc2c1c1c(n2-c2ccccc2)CCCC1 | –
24 | – | 14 | COc1ccccc1-c1nc(N)c2c(C)c(C)n([C@H](C)c3ccccc3)c2n1 | inhibition [13]: 38%
25 | 5.59 | 36 | CCC(CO)Nc1nc(-c2ccc(Cl)cc2)nc2c1c(C)c(C)n2[C@H](C)c1ccccc1 (stereo partly specified) | Ratio [4]: 4; solubility [5]: 11.2 µM (≈ 5.03 µg/mL)
26 | – | 19 | Cc1c(C)n([C@H](C)c2ccccc2)c2nc(-c3ccccc3)nc(NC3CCCC3)c12 | inhibition [13]: 41%
27 | 7.80 | – | Cc1c(C)n([C@H](C)c2ccccc2)c2nc(-c3ccco3)nc(N)c12 | pKi (Adenosine receptor A2a [2]): 6.31
28 | – | 3 | Cc1c(C)n([C@H](C)c2ccccc2)c2nc(-c3cccnc3)nc(N)c12 | inhibition [14]: 35%
29 | 4.74 | 26 | Cc1c(C)n([C@H](C)c2ccccc2)c2nc(-c3ccccc3)nc(N[C@@H](C)c3ccccc3)c12 | –

Reference: ChEMBL document CHEMBL1133538, “7-Deazaadenines bearing polar substituents: structure-activity relationships of new A(1) and A(3) adenosine receptor antagonists” (J Med Chem, 2000)
